High-throughput results from PubChem BioAssay.
Hits are enriched below; roughly 0.72% of the tested compounds scored in any of these assays.
STK33 inh – blocks human STK33 kinase activity; Q9BYT3; purified STK33, MBP phosphorylation, ADP-Glo luminescence; inhibition, % at 10 µM; 0.073% of 320,000 active; AID 2661;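 active = inhibition at or above 25%, using the most active replicate where run in duplicate; inactive = inhibition below 25%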
Target sequence (Q9BYT3 whole entry, looked up): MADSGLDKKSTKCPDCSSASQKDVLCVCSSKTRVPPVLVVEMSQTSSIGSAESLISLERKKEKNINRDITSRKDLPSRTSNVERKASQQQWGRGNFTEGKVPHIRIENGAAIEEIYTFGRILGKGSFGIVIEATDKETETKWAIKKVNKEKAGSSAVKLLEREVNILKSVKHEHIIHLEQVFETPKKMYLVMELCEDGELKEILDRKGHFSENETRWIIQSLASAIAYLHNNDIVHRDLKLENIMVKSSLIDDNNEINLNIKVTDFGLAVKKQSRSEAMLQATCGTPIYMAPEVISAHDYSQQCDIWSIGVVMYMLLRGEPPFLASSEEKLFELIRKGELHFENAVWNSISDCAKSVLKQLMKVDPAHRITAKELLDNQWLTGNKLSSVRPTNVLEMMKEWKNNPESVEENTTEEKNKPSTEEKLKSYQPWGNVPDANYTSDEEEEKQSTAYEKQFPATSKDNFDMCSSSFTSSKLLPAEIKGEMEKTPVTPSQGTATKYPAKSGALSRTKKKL
AI-2 QS modul – modulators of Vibrio harveyi AI-2 quorum sensing system | Vibrio harveyi JMH597 AI-2 luminescence/OD600 ratio, 9 h; hits give low values; strain lacks LuxN and CqsS sensors; 0 = neutral-control median | activity change, % at 7.5 µM | 0.4% of 300,000 active | AID 2094; in the data active = activity change below about -75%, passing the limit was not always enough;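 also: luminescence divided by OD600 gain over 9 h not by final OD600 alone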
PolyA inhibitor – yeast polyadenylation inhibition. activity score, % at 12 µM. 0.02% of 300,000 active. S. cerevisiae SKY197-pL101 polyadenylation reporter, beta-gal luminescence; efflux-impaired pdr1/pdr3 knockout yeast; score 100 = 6 SD above DMSO. AID 1875;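 active = lowest replicate activity score at least 50, where 100 means six control SD above control mean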;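 also: yeast exposed to compound for 9 h at 30 °C; higher score means more reporter readthrough which indicates perturbed polyadenylation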
GSK3A inh – human GSK-3 alpha kinase inhibition. P49840. ADP-Glo luminescence, 60 min. inhibition, % at 10 µM. 0.1% of 320,000 active. AID 2650;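 active = more than half of replicates show inhibition above 20%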;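 also: GST-tagged GSK-3 alpha with peptide substrate and 25 µM ATP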
Yeast superoxide – caloric restriction mimetics inhibiting age-related superoxide in yeast; S. cerevisiae aged cells, superoxide DHE fluorescence; hits give low values; superoxide response (% of plate mean), % at 10 µM; 0.18% of 330,000 active;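 active = superoxide response under a set limit, about three screen SD below normal, cut at about 65% in these data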;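 also: yeast aged for seven days with compound at 30 °C before DHE staining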
GSK3beta inhib – human GSK3beta kinase inhibition; GST-GSK3beta kinase, ADP-Glo luminescence, 60 min; hits give low values; activity score (negative = inhibition), % at 10 µM; 0.038% of 300,000 active; AID 2097;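 active = more than half of replicate wells score below -50%, meaning over 50% inhibition versus plate controls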
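test system = GST-tagged human GSK3beta kinase, cell-free | reagent = 25 µM ATP with peptide substrate | dosing = one dose of 10 µM per compound | schedule = 60 min reaction, RT | detection = luminescent ADP-Glo measurement of ADP formed | control set = DMSO neutral wells and GW8510 at 20 µM as positive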
Superoxide pick – confirmation of caloric restriction mimetics inhibiting yeast age-related superoxide; S. cerevisiae aging, superoxide DHE fluorescence; hits give low values; 1% of 850 active; AID 434994; superoxide response (% of plate), % at 10 µM; shares compounds with Yeast superoxide;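 active = superoxide signal below 65% of the plate average of sample wells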;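 also: cells aged with compound for 7 days at 30 degrees C before staining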
DHE counter – DHE fluorescence interference, counter-screen artifact; shares compounds with Yeast superoxide; S. cerevisiae BY4741, flow cytometry; hits give low values; fluorescence response, % at 10 µM; 850 tested, under 10 active; AID 435000;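 active = fluorescence response below 15%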;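 also: lower means stronger quenching of DHE signal or ROS scavenging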
A number is an active result; i = inactive; nt = no result shown.

SMILES | STK33 inh | AI-2 QS modul | PolyA inhibitor | GSK3A inh | Yeast superoxide | GSK3beta inhib | Superoxide pick | DHE counter
CCCCCc1ccc(OCCCC[n+]2ccccc2)c(CCCCC)c1 | i | i | i | i | i | i | i | i
O=C1COc2ccc(C(=O)NCc3ccc4c(c3)OCO4)cc2N1 | i | i | i | i | 64 | i | i | i
CN(c1ccc(C(=O)O)cc1)S(=O)(=O)c1ccccc1 | i | i | i | nt | i | i | i | i
O=C(Nc1cccc(Cl)c1)OCc1cn(-c2ccccc2)nn1 | i | i | i | i | i | i | nt | nt
CSc1cccc(CN2CCN(CCC(C)C)C(CCO)C2)c1 (stereo not given) | i | i | i | i | i | i | nt | nt
Cc1ccc(NC(=O)c2ccc(C(=O)c3ccccc3)cc2)nc1 | i | i | i | i | 63 | i | i | i
COc1ccc(CNC(=O)C2CCN(S(=O)(=O)N3CCC4(CC3)OCCO4)CC2)c(OC)c1 | i | i | i | i | 63 | i | i | i
O=C(O)c1ccc(/C=N/Nc2ccc(C(F)(F)F)cn2)cc1 | nt | i | i | nt | nt | i | nt | nt
Nc1nonc1-n1nnc(C(=O)N/N=C/c2ccccc2)c1CN1CCc2ccccc21 | i | i | i | i | i | i | nt | nt
Cc1n[nH]c(C)c1CCC(=O)N/N=C/c1cccs1 | i | i | i | i | i | i | nt | nt
COc1ccccc1C1=NN(C(=O)c2ccccc2)C(c2ccc(Br)cc2)C1 (stereo not given) | i | i | i | i | 60 | i | i | i
Cc1cccc(NC(=O)CCN2CCCC(C)C2)c1 (stereo not given) | i | i | i | i | i | i | nt | nt
C[C@@H](C(=O)OCC(=O)NCCc1ccc(S(N)(=O)=O)cc1)N1C(=O)C2CCCCC2C1=O (stereo not given in full) | i | i | i | i | 65 | i | i | i
Cc1cc(NS(=O)(=O)c2ccccc2)c(C)c(Cl)c1O | i | i | i | i | i | i | i | i
Nn1c(SCc2ccc(Br)cc2)nnc1-c1ccccn1 | i | i | i | i | i | i | nt | nt
Cc1ccc(NC(=S)N2CCCCC2CO)cc1C (stereo not given) | i | i | i | i | i | i | nt | nt
O=C(O)c1c(N2CCCCC2)ccc([N+](=O)[O-])c1N1CCCCC1 | i | i | i | i | 53 | i | i | i
COc1ccccc1Oc1ccc2c(c1)C(=O)N(CC(=O)O)C2=O | i | i | i | i | 40 | i | i | i
COc1cc(Nc2ccc(S(N)(=O)=O)cc2)c([N+](=O)[O-])nc1[N+](=O)[O-] | i | i | i | i | i | i | nt | nt
Nn1c(SCC(=O)Nc2ccc(F)cc2F)nnc1C1CCCCC1 | i | i | i | i | i | i | i | i
CCOc1cc(C(=O)Nc2cccc3ncccc23)cc(OCC)c1OCC | nt | i | i | nt | i | i | nt | nt
OCc1nnn(-c2ccccc2)c1CO | i | i | i | i | i | i | nt | nt
COc1ccc(S(=O)(=O)Nc2ccccc2)cc1 | i | i | i | i | i | i | nt | nt
Cn1cnnc1SCC(=O)NC1CCCN(Cc2ccccc2F)C1 (stereo not given) | i | nt | i | i | i | i | nt | nt
Cc1ccccc1CN1CCC(n2nccc2NC(=O)CCCc2ccccc2)CC1 | i | i | i | i | i | i | nt | nt
SMILES | STK33 inh | AI-2 QS modul | PolyA inhibitor | GSK3A inh | Yeast superoxide | GSK3beta inhib | Superoxide pick | DHE counter
CC(=O)Nc1ccc(S(=O)(=O)N(C)c2ccc(O)cc2)cc1 | i | i | i | i | i | i | nt | nt
CN(CCO)S(=O)(=O)c1ccc2c(c1)C(=NN)c1cc(S(=O)(=O)N(C)CCO)ccc1-2 | i | i | i | i | 65 | i | i | i
Cc1ccccc1NC(=S)NC(=O)C1CCCCC1 | i | i | i | i | i | i | nt | nt
O=C1c2c(O)ccc(O)c2C(=O)c2c(NCCNCCO)ccc(NCCNCCO)c21 | 66 | nt | nt | 62 | 33 | nt | 46 | 14
O=c1c2ccccc2nc2c3ccccc3c(NCCN3CCOCC3)nn12 | i | i | i | i | i | i | nt | nt
CO/N=C/c1cccn1-c1nccc(N(C)C)c1C#N | i | i | i | i | i | i | nt | nt
COc1ccc(NC(=O)CN2C(=O)NC(C)(C3CC3)C2=O)cc1S(=O)(=O)N1CCCCC1 (stereo not given) | i | nt | nt | i | i | nt | nt | nt
Cc1nc2nc(SCC(=O)O)nn2c(C)c1Cc1ccccc1Cl | i | i | i | i | i | i | nt | nt
O=C(CN(Cc1ccccc1)C(=O)c1csnn1)NCc1ccccc1 | nt | i | i | i | i | i | nt | nt
CCCCCc1ccc(OCCCC[n+]2cccc(C)c2)c(CCCCC)c1 | i | i | i | i | i | i | i | i
CCCCNC(=O)/C(C#N)=c1\s/c(=C\c2ccccc2OC(F)F)c(=O)n1CCCOC | i | i | i | i | 65 | i | i | i
FC(F)(F)c1nc2cc3nc4ccccc4[nH]c3cc2n1 | i | i | i | i | 56 | i | 55 | i
CCN(CC)S(=O)(=O)c1ccc2c(c1)C(=NO)c1cc(S(=O)(=O)N(CC)CC)ccc1-2 | i | i | i | i | i | i | nt | nt
Cc1c(Cc2ccccc2)c(NCCN(C)C)n2c(nc3ccccc32)c1C#N | i | i | i | i | 59 | i | i | i
CCn1c(SCC(=O)O)nnc1-c1ccc(S(=O)(=O)N2CCCC2)cc1 | i | i | i | i | i | i | nt | nt
Cc1ccc(-n2c(C)cc(C)c(C#N)c2=O)cc1C | i | i | i | i | 62 | i | i | i
NS(=O)(=O)c1ccc(CCNC(=O)CNC(=O)COc2ccccc2)cc1 | i | i | i | i | 55 | i | i | i
CC(C)n1c2ccccc2c2cc([N+](=O)[O-])ccc21 | i | i | i | i | i | i | i | i
Cc1ccc(C(=O)N2CCN(c3ccc(Cl)cc3)CC2)cc1 | i | i | i | i | i | i | i | i
CCCCCOc1ccc(Br)cc1CSC(=N)N | nt | i | i | nt | nt | i | nt | nt
CC1CCCN(S(=O)(=O)c2ccc(NC(=O)CN3C(=O)NC(C)(c4ccccc4)C3=O)cc2)C1 (stereo not given) | i | i | i | i | i | i | nt | nt
CNC(=O)COC(=O)c1ccc(NS(=O)(=O)c2ccc3c(c2)OCCO3)cc1 | i | i | i | i | i | i | nt | nt
N#Cc1c(F)cccc1NCc1cccnc1 | i | i | i | i | 56 | i | i | i
CCCn1c(SCC(=O)N(C)CC(=O)Nc2ccc(Cl)cc2)n[nH]c1=O | i | nt | nt | i | i | nt | nt | nt
COC(=O)/C=C1\N/C(=N\c2nc(C)cc(C)n2)N(c2ccc(C)c(C)c2)C1=O | i | i | i | i | i | i | nt | nt
Cc1c(C(=O)OCC(=O)NCCc2ccc(S(N)(=O)=O)cc2)oc2ccccc12 | i | nt | nt | i | i | nt | nt | nt
O=C(Cn1nnc2ccccc2c1=O)NC1CCCc2ccccc21 (stereo not given) | i | i | i | i | i | i | nt | nt
CCC(CC)c1ncc[nH]1 | i | i | i | i | i | i | nt | nt
